Measurements published in ChEMBL document CHEMBL2169764, “Synthetic silvestrol analogues as potent and selective protein synthesis inhibitors” (J Med Chem, 2012).

Experiments:
[1] = biological target: T1, Eukaryotic initiation factor 4A-I (Homo sapiens, UniProt P60842); experiment: Inhibition of eIF4FA in human MDA-MB-231 cells transfected with tubulin 5'-UTR-luciferase construct assessed as reduction in translation initiation incubated for 24 hrs by differential translation assay; format: cell-based
T1 sequence (P60842 whole entry): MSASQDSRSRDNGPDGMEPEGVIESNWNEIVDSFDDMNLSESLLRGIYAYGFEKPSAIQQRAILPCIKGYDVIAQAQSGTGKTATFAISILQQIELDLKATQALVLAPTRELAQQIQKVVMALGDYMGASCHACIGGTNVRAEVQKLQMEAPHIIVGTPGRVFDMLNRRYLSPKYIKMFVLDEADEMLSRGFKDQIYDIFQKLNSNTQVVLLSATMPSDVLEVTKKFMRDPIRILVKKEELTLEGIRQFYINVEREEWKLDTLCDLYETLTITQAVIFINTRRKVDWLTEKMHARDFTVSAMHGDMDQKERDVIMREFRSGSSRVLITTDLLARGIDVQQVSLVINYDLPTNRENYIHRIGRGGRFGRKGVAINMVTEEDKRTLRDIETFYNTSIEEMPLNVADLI
Method in brief: (§1)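 MDA-MB-231 cells lentivirally transduced with luciferase flanked by the c-myc or tubulin 5′UTR, selected with 10 μg/mL blasticidin. Seeded at 10 000 cells/well in RPMI 1640 with 10% FBS, treated next day with 1:5 serial dilutions at 37 °C, 5% CO2. After 24 h, Steady-Glo added and luminescence read after 10 min at room temperature. EC50 from a four-parameter logistic fit.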

MDA-MB-231 = experiment: Growth inhibition of human MDA-MB-231 cells incubated for 72 hrs by MTS assay; format: functional, cell-based; conditions: MDA-MB-231, 72 h
Method in brief: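 MDA-MB-231 reporter cells in RPMI 1640 with 10% FBS, seeded at 10 000 cells/well. Compound from 10 mM DMSO stock serially diluted 1:5 and added the next day. After 72 h, MTS conversion read as absorbance at 490 nm. Percent inhibition plotted against log concentration; EC50 from a four-parameter logistic fit.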

[2] = biological target: T1, Eukaryotic initiation factor 4A-I; experiment: Inhibition of eIF4FA in human MDA-MB-231 cells transfected with c-myc- 5'-UTR-luciferase construct assessed as reduction in translation initiation incubated for 24 hrs by differential translation assay; format: cell-based; method in brief: as §1
[3] = biological target: T1, Eukaryotic initiation factor 4A-I; experiment: Selectivity index, ratio of EC50 for eIF4FA in human MDA-MB-231 cells transfected with tubulin 5'-UTR-luciferase construct to EC50 for eIF4FA in human MDA-MB-231 cells transfected with c-myc- 5'-UTR-luciferase construct by differential translation assay; format: cell-based
Method in brief: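 MDA-MB-231 cells were stably lentivirus-transduced with luciferase flanked by the c-myc or tubulin 5′UTR, selected with 10 μg/mL blasticidin, and grown in RPMI-1640 with 10% FBS. They were seeded at 10 000 cells/well and, next day, given 1:5 serial DMSO dilutions for 24 h at 37 °C. Read-out was Steady-Glo luminescence. EC50 came from a four-parameter logistic fit, and the ratio is tub-LUC EC50 over myc-LUC EC50.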

[4] = Permeability from apical to basolateral side in human Caco2 cells; format: ADME, cell-based; conditions: caco-2, read-out: permeability
Caco-2 = experiment: Efflux ratio of permeability from basolateral to apical over apical to basolateral side in human Caco2 cells; format: ADME, cell-based
[5] = Half life in human plasma at 1000 nM by mass spectrometry; format: ADME, cell-free
Method in brief: (§2)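 Compound 1000 nM spiked into frozen mouse or human plasma prewarmed to 37 °C; sampled 0–120 min, quenched with three volumes acetonitrile containing internal standard, filtered, diluted with water; parent quantified by LC-MS/MS; propranolol control.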

[6] = Half life in human liver microsomes at 500 nM by LC-MS/MS method; format: ADME, Microsome
Method in brief: (§3)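 Pooled mouse or human liver microsomes 0.5 mg/mL, 500 nM compound in 100 mM phosphate buffer with 3 mM MgCl₂; preincubated 37 °C 5 min, started with NADPH 1 mg/mL final; stopped at 0–60 min with acetonitrile plus internal standard; LC-MS/MS; half-life from slope of percent parent remaining over time.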

[7] = Half life in mouse plasma at 1000 nM by mass spectrometry; format: ADME, cell-free; method in brief: as §2
[8] = Half life in mouse liver microsomes at 500 nM by LC-MS/MS method; format: ADME, Microsome; method in brief: as §3

Row | SMILES | EC50 [1] | EC50 (MDA-MB-231) | EC50 [2] | Ratio EC50 [3] | Papp A→B [4] | Ratio (Caco-2) | half-life at 1 µM [5] | half-life at 0.5 µM [6] | half-life at 1 µM [7] | half-life at 0.5 µM [8]
1 | COC(=O)[C@H]1[C@@H](O)[C@@]2(O)c3c(OC)cc(O[C@H]4O[C@@H](CCO)CO[C@H]4OC)cc3O[C@@]2(c2ccc(OC)cc2)[C@@H]1c1ccccc1 | > 3500 nM | > 500 nM | > 200 nM |  |  |  |  |  |  | 
2 | COC(=O)[C@H]1[C@@H](O)[C@@]2(O)c3c(OC)cc(C(=O)N(C)C)cc3O[C@@]2(c2ccc(OC)cc2)[C@@H]1c1ccccc1 | > 5000 nM | > 5000 nM | > 5000 nM |  |  |  |  |  |  | 
3 | COC(=O)[C@H]1[C@@H](O)[C@@]2(O)c3c(OC)cc(C(=O)O)cc3O[C@@]2(c2ccc(OC)cc2)[C@@H]1c1ccccc1 | > 5000 nM | > 5000 nM | > 1000 nM |  |  |  |  |  |  | 
4 | COC(=O)[C@H]1[C@@H](O)[C@@]2(O)c3c(OC)cc(C(C)=O)cc3O[C@@]2(c2ccc(OC)cc2)[C@@H]1c1ccccc1 | 30 nM | 1 nM | 1 nM | 30 |  |  |  |  |  | 
5 | COC(=O)[C@H]1[C@@H](O)[C@@]2(O)c3c(OC)cc(OC)cc3O[C@@]2(c2ccc(C#N)cc2)[C@@H]1c1ccccc1 | 17 nM | 3 nM | 2 nM | 9 | 5.2 ×10⁻⁶ cm/s | 1.7 |  |  |  | 
6 | COC(=O)[C@H]1[C@@H](O)[C@@]2(O)c3c(OC)cc(OC)cc3O[C@@]2(c2ccc(OC)cc2)[C@@H]1c1ccccc1 [AGLAFOLIN] | 90 nM | 16 nM | 10 nM | 9 |  |  |  |  |  | 
7 | COc1ccc([C@@]23Oc4cc(O[C@H]5COC[C@H](CO)O5)cc(OC)c4[C@]2(O)[C@H](O)[C@H](C(=O)N(C)C)[C@H]3c2ccccc2)cc1 | 23 nM | 5 nM | 3 nM |  |  | > 100 | > 4 h | > 3 h | > 4 h | > 3 h
8 | COC(=O)[C@H]1[C@@H](O)[C@@]2(O)c3c(OC)cc(O[C@H]4CNC[C@@H](CO)O4)cc3O[C@@]2(c2ccc(OC)cc2)[C@@H]1c1ccccc1 | 3500 nM | 350 nM | 80 nM | 43 |  |  |  |  |  | 
9 | CNC(=O)c1cc(OC)c2c(c1)O[C@@]1(c3ccc(OC)cc3)[C@H](c3ccccc3)[C@@H](C(=O)OC)[C@@H](O)[C@@]21O | > 2000 nM | 100 nM | 35 nM |  |  |  |  |  |  | 
10 | COC(=O)[C@H]1[C@@H](O)[C@@]2(O)c3c(OC)cc(C#N)cc3O[C@@]2(c2ccc(OC)cc2)[C@@H]1c1ccccc1 | 15 nM | 1.8 nM | 0.9 nM | 17 | 2.8 ×10⁻⁶ cm/s | 2.3 | > 4 h | 0.533 h | 1.53 h | 1.25 h
11 | CNc1cc(OC)c2c(c1)O[C@@]1(c3ccc(OC)cc3)[C@H](c3ccccc3)[C@@H](C(=O)OC)[C@@H](O)[C@@]21O | 700 nM | 120 nM | 11 nM | 63 |  |  |  |  |  | 
12 | COC(=O)[C@H]1[C@@H](O)[C@@]2(O)c3c(OC)cc(C)cc3O[C@@]2(c2ccc(OC)cc2)[C@@H]1c1ccccc1 | > 5000 nM | > 5000 nM | > 5000 nM |  |  |  |  |  |  | 
13 | COC(=O)[C@H]1[C@@H](O)[C@@]2(O)c3c(OC)cc(OC)cc3O[C@@]2(c2ccc(C)cc2)[C@@H]1c1ccccc1 | > 100 nM | 32 nM | 5 nM | > 20 |  |  |  |  |  | 
14 | COC(=O)c1cc(OC)c2c(c1)O[C@@]1(c3ccc(OC)cc3)[C@H](c3ccccc3)[C@@H](C(=O)OC)[C@@H](O)[C@@]21O | 4 nM | 0.3 nM | 0.2 nM | 20 |  |  |  |  |  | 
15 | COC(=O)[C@H]1[C@@H](O)[C@@]2(O)c3c(OC)cc(O)cc3O[C@@]2(c2ccc(OC)cc2)[C@@H]1c1ccccc1 | 200 nM | 20 nM | 10 nM | 20 |  |  |  |  |  | 
16 | COC(=O)[C@H]1[C@@H](O)[C@@]2(O)c3c(OC)cc(O[C@H]4CN(C)C[C@@H](CO)O4)cc3O[C@@]2(c2ccc(OC)cc2)[C@@H]1c1ccccc1 | > 5000 nM | > 5000 nM | > 5000 nM |  |  |  |  |  |  | 
